How the values were obtained:
Assay type in all cases: functional
[1] = system: KM12; assay: Growth inhibition of human KM12 cells after 48 hrs by sulforhodamine B assay; details: KM12, 48 h
Outline: (§1)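 NCI 60-cell-line panel. Cells are grown in RPMI1640 with 5% fetal calf serum and 2 mM L-glutamine, seeded at a density set by growth characteristics, and preincubated 24 h. Compound is tested at a minimum of five concentrations at 10-fold dilution, with 48 h continuous exposure. Viability is read by sulforhodamine B protein assay. GI50, TGI and LC50 come from dose-response curves.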

[2] = system: CAKI-1; assay: Growth inhibition of human Caki1 cells after 48 hrs by sulforhodamine B assay; details: CAKI-1, 48 h; outline: as §1
[3] = system: UACC-257; assay: Growth inhibition of human UACC257 cells after 48 hrs by sulforhodamine B assay; details: UACC-257, 48 h
Outline: (§2)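 NCI 60-cell-line panel (nine cancer types), with cells grown in RPMI1640 plus 5% fetal calf serum and 2 mM L-glutamine. Cells are seeded at a density that depends on the line and preincubated 24 h. Compounds are then applied at a minimum of five 10-fold dilutions over a 5-log range with 48 h continuous exposure. Viability is read by SRB protein assay, and GI50 is derived from dose-response curves in units of 10^-5 M.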

[4] = system: ACHN; assay: Growth inhibition of human ACHN cells after 48 hrs by sulforhodamine B assay; details: for CC50: read-out: LC50 (the source's name); outline: as §1
[5] = system: NCI-H460; assay: Antiproliferative activity against human NCI-H460 cells assessed as cell growth at 100 uM after 48 hrs by alamar blue assay; details: NCI-H460, 48 h, read-out: Activity
Outline: (§3)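 NCI three-cell-line primary screen. Cells are seeded and preincubated in microtiter plates. Compound is added at a single 10^-4 M concentration and cultures are incubated 48 h. The end-point is read with alamar blue. Results are given as percent growth relative to untreated control cells.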

[6] = system: M14; assay: Growth inhibition of human M14 cells after 48 hrs by sulforhodamine B assay; details: M14, 48 h; outline: as §1
[7] = system: HT-29; assay: Growth inhibition of human HT-29 cells after 48 hrs by sulforhodamine B assay; details: HT-29, 48 h; outline: as §1
[8] = system: OVCAR-8; assay: Growth inhibition of human OVCAR8 cells after 48 hrs by sulforhodamine B assay; details: OVCAR-8, 48 h; outline: as §1
[9] = system: SF-268; assay: Antiproliferative activity against human SF268 cells assessed as cell growth at 100 uM after 48 hrs by alamar blue assay; details: SF-268, 48 h, read-out: Activity; outline: as §3
[10] = system: NCI-H322M; assay: Growth inhibition of human NCI-H322M cells after 48 hrs by sulforhodamine B assay; outline: as §1
[11] = system: OVCAR-4; assay: Growth inhibition of human OVCAR4 cells after 48 hrs by sulforhodamine B assay; details: OVCAR-4, 48 h; outline: as §1
[12] = system: NCI-H522; assay: Growth inhibition of human NCI-H522 cells after 48 hrs by sulforhodamine B assay; details: NCI-H522, 48 h; outline: as §1
[13] = system: MDA-MB-231; assay: Growth inhibition of human MDA-MB-231 cells after 48 hrs by sulforhodamine B assay; details: MDA-MB-231, 48 h; outline: as §1
[14] = system: OVCAR-3; assay: Growth inhibition of human OVCAR-3 cells after 48 hrs by sulforhodamine B assay; details: OVCAR-3, 48 h; outline: as §1
[15] = system: SNB-19; assay: Growth inhibition of human SNB19 cells after 48 hrs by sulforhodamine B assay; details: SNB-19, 48 h; outline: as §2
[16] = system: T47D; assay: Growth inhibition of human T47D cells after 48 hrs by sulforhodamine B assay; outline: as §2
[17] = system: HOP-92; assay: Growth inhibition of human HOP92 cells after 48 hrs by sulforhodamine B assay; details: HOP-92, 48 h; outline: as §1
[18] = system: RXF 393; assay: Growth inhibition of human RXF393 cells after 48 hrs by sulforhodamine B assay; details: RXF 393, 48 h; for CC50: read-out: LC50 (the source's name); outline: as §1
[19] = system: DU-145; assay: Growth inhibition of human DU145 cells after 48 hrs by sulforhodamine B assay; details: DU-145, 48 h; outline: as §1
[20] = system: SF-268; assay: Growth inhibition of human SF268 cells after 48 hrs by sulforhodamine B assay; details: SF-268, 48 h; for CC50: read-out: LC50 (the source's name); outline: as §1
[21] = system: SK-MEL-28; assay: Growth inhibition of human SK-MEL-28 cells after 48 hrs by sulforhodamine B assay; details: SK-MEL-28, 48 h; outline: as §1
[22] = system: HCT-116; assay: Growth inhibition of human HCT116 cells after 48 hrs by sulforhodamine B assay; details: HCT-116, 48 h; outline: as §1
[23] = system: MCF7; assay: Growth inhibition of human MCF7 cells after 48 hrs by sulforhodamine B assay; details: MCF7, 48 h; outline: as §1
[24] = system: MDA-MB-435; assay: Growth inhibition of human MDA-MB-435 cells after 48 hrs by sulforhodamine B assay; details: MDA-MB-435, 48 h; outline: as §1
[25] = system: MOLT-4; assay: Growth inhibition of human MOLT4 cells after 48 hrs by sulforhodamine B assay; details: MOLT-4, 48 h; for CC50: read-out: LC50 (the source's name); outline: as §1
[26] = Growth inhibition of human Hs 578T cells after 48 hrs by sulforhodamine B assay; outline: as §1
[27] = system: 786-0; assay: Growth inhibition of human 786-0 cells after 48 hrs by sulforhodamine B assay; details: 786-0, 48 h; for CC50: read-out: LC50 (the source's name); outline: as §1
[28] = system: K562; assay: Growth inhibition of human K562 cells after 48 hrs by sulforhodamine B assay; details: K562, 48 h; outline: as §1
[29] = system: HL-60(TB); assay: Growth inhibition of human HL-60(TB) cells after 48 hrs by sulforhodamine B assay; details: HL-60, 48 h
Outline: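 NCI 60-cell-line panel. Cells were grown in RPMI1640 with 5% fetal calf serum and 2 mM L-glutamine, seeded at a density suited to each line, and preincubated 24 h. Compounds were tested at a minimum of five concentrations at 10-fold dilutions over a 5-log range, with 48 h continuous exposure. Growth was read by sulforhodamine B protein staining, and GI50 was taken from dose-response curves.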

## COc1ccc(/C=N/c2nc3[nH]nc(C)n3c(=O)c2S(=O)(=O)NN2C(=O)C(CN3CCOCC3)SC2c2cccs2)cc1 (centres undefined)
[1]
  GI50: 4.06 µM
[2]
  GI50: 12.1 µM
  LC50 (50% lethal concentration): > 100 µM
  TGI: > 100 µM
[3]
  GI50: 6.77 µM
  LC50: > 100 µM
  TGI: > 100 µM
[4]
  GI50: 5.48 µM
  TGI: > 100 µM
  CC50: > 100 µM
[5]
  growth at 100 µM: 13%
[6]
  GI50: 6.79 µM
  LC50 (concentration killing 50% of cells): > 100 µM
  TGI: 38.7 µM
[7]
  GI50: 19.4 µM
[8]
  GI50: 60.6 µM
  TGI: > 100 µM
[9]
  growth at 100 µM: 56%
[10]
  GI50: 56.9 µM
  TGI: > 100 µM
[11]
  GI50: > 100 µM
  LC50: > 100 µM
  TGI: > 100 µM
[12]
  GI50: 4.35 µM
  TGI: 27.3 µM
[13]
  GI50: 11.7 µM
  LC50 (50% lethal concentration): > 100 µM
  TGI: 56.1 µM
[14]
  GI50: 3.6 µM
  LC50 (concentration killing 50% of cells): > 100 µM
  TGI: > 100 µM
[15]
  GI50: 34.5 µM
  TGI: > 100 µM
[16]
  GI50: 48 µM
  TGI: > 100 µM
[17]
  GI50: 12.4 µM
  LC50: > 100 µM
  TGI: > 100 µM
[18]
  GI50: 16.6 µM
  TGI: 94.2 µM
  CC50: > 100 µM
[19]
  GI50: 16 µM
  LC50 (concentration giving 50% net cell kill): > 100 µM
  TGI: > 100 µM
[20]
  GI50: 18.5 µM
  TGI: > 100 µM
  CC50: > 100 µM
[21]
  GI50: 82.1 µM
  TGI: > 100 µM
[22]
  GI50: 4.72 µM
  LC50 (concentration killing 50% of cells): > 100 µM
  TGI: 57.4 µM
[23]
  GI50: 3.18 µM
  TGI: > 100 µM
[24]
  GI50: 3.26 µM
  TGI: 36 µM
[25]
  GI50: 4.08 µM
  TGI: 40.6 µM
  CC50: > 100 µM
[26]
  GI50: 13.3 µM
  LC50 (concentration killing 50% of cells): > 100 µM
  TGI: 82.1 µM
[27]
  GI50: 5.82 µM
  TGI: > 100 µM
  CC50: > 100 µM
[28]
  GI50: 2.34 µM
  LC50: > 100 µM
  TGI: 11.3 µM

## COc1ccc(/C=N/c2nc3[nH]nc(C)n3c(=O)c2S(=O)(=O)NN2C(=O)C(CN3CCOCC3)SC2c2ccc(OC)cc2)cc1 (centres undefined)
[1]
  GI50: 36.1 µM
[2]
  GI50: 43.3 µM
  LC50 (50% lethal concentration): > 100 µM
  TGI: > 100 µM
[3]
  GI50: 32.2 µM
  LC50: > 100 µM
  TGI: > 100 µM
[4]
  GI50: 23.1 µM
  TGI: 92.6 µM
  CC50: > 100 µM
[5]
  growth at 100 µM: 16%
[6]
  GI50: 67.4 µM
  LC50 (concentration killing 50% of cells): > 100 µM
  TGI: > 100 µM
[7]
  GI50: 26.7 µM
[8]
  GI50: 31.4 µM
  TGI: > 100 µM
[9]
  growth at 100 µM: 75%
[10]
  GI50: 39.8 µM
  TGI: > 100 µM
[11]
  GI50: 94.4 µM
  LC50: > 100 µM
  TGI: > 100 µM
[12]
  GI50: 32.5 µM
  TGI: > 100 µM
[13]
  GI50: 25.3 µM
  LC50 (50% lethal concentration): > 100 µM
  TGI: > 100 µM
[14]
  GI50: 22.5 µM
  LC50 (concentration killing 50% of cells): > 100 µM
  TGI: 60.5 µM
[15]
  GI50: > 100 µM
  TGI: > 100 µM
[16]
  GI50: > 100 µM
  TGI: > 100 µM
[17]
  GI50: 36.3 µM
  LC50: > 100 µM
  TGI: > 100 µM
[18]
  GI50: 15 µM
  TGI: > 100 µM
  CC50: > 100 µM
[19]
  GI50: 28.8 µM
  LC50 (concentration giving 50% net cell kill): > 100 µM
  TGI: > 100 µM
[20]
  GI50: > 100 µM
  TGI: > 100 µM
  CC50: > 100 µM
[21]
  GI50: > 100 µM
  TGI: > 100 µM
[22]
  GI50: 29.7 µM
  LC50 (concentration killing 50% of cells): > 100 µM
  TGI: 97.3 µM
[23]
  GI50: 77.3 µM
  TGI: > 100 µM
[29]
  GI50: 9.8 µM
  LC50: 74.3 µM
  TGI: 27.2 µM
[24]
  GI50: 35 µM
  TGI: > 100 µM
[25]
  GI50: 13.6 µM
  TGI: 34.4 µM
  CC50: 86.8 µM
[26]
  GI50: 41.1 µM
  LC50 (concentration killing 50% of cells): > 100 µM
  TGI: > 100 µM
[27]
  GI50: 67.1 µM
  TGI: > 100 µM
  CC50: > 100 µM
[28]
  GI50: 13 µM
  LC50: 80.5 µM
  TGI: 32.3 µM
